Source: the RNAGym collection of RNA variant scans (doi:10.1002/anie.201605470)

B1: Osa-1-4 twister ribozyme (parent)
chain: CCGCCUAACACUGCCAAUGCCGGUCCCAAGCCCGGAUAAAAGUGGAGGGGGCGG

Variants of: B1
Test: self-cleavage, relative activity (ratio to wild type); higher = more cleavage; co-transcriptional
Summary of the method: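 A DNA template encoding a 54-nucleotide twister ribozyme from Oryza sativa was made so that each of the 48 positions downstream of the cleavage site carried 97 % wild-type base and 1 % of each other base. Transcription in vitro ran for 2 h at 37 °C, during which the ribozyme could cleave itself. Reverse transcription used a template-switching oligonucleotide, and the products were PCR-amplified and deep-sequenced. Each read was scored as cleaved or uncleaved by whether upstream sequence was present, and relative activity is the fraction cleaved normalised to wild type.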

Q: With CCGCCUAACACUGCCAAUGCCGCUCCCAAGCCCGGAUAAAAGUGGAGGGGGCCG [G23C G53C] as the variant, how does the self-cleavage read?
A: The self-cleavage was 0.02.

Q: With CCGCCUAACACUGCCAAUGCCGCUCCCAAGCCCGGAUAAAAGUGGAGGGGGCAG [G23C G53A] as the variant, how does the self-cleavage read?
A: The self-cleavage was 0.04.

Q: Which self-cleavage does the source give for CCGCCUAACACUGCCAAUGCCGCUCCCAAGCCCGGAUAAAAGUGGAGGGGGCUG [G23C G53U] here?
A: The self-cleavage was 0.04.

Q: Which self-cleavage does the source give for CCGCCUAACACUGCCAAUGCCGAUCCCAAGCCCGGAUAAAAGUGGAGUGGGCGG [G23A G48U] here?
A: The self-cleavage was 0.05.

Q: With CCGCCUAACACUGCCAAUGCCGCUCCCAAGCCCGGAUAAAAGUGGACGGGGCGG [G23C G47C] as the variant, how does the self-cleavage read?
A: Its self-cleavage is 0.03.

Q: Which self-cleavage does the source give for CCGCCUAACACUGCCAAUGCCGCUCCCAAGCCCGGAUAAAAGUGGAUGGGGCGG [G23C G47U] here?
A: The self-cleavage was 0.03.

Q: With CCGCCUAACACUGCCAAUGCCGCUCCCAAGCCCGGAUAAAAGUGGAAGGGGCGG [G23C G47A] as the variant, how does the self-cleavage read?
A: Its self-cleavage is 0.03.

Q: With CCGCCUAACACUGCCAAUGCCGAUCCCAAGCCCGGAUAAAAGUGGAGGGGGCGA [G23A G54A] as the variant, how does the self-cleavage read?
A: Its self-cleavage is 0.2.

Q: For CCGCCUAACACUGCCAAUGCCGAUCCCAAGCCCGGAUAAAAGUGGAGGGGGCGC [G23A G54C], which self-cleavage is on record?
A: The self-cleavage was 0.21.

Q: Which self-cleavage does the source give for CCGCCUAACACUGCCAAUGCCGAUCCCAAGCCCGGAUAAAAGUGGAGGGGGCGU [G23A G54U] here?
A: The self-cleavage was 0.41.

Q: With CCGCCUAACACUGCCAAUGCCGCUCCCAAGCCCGGAAAAAAGUGGAGGGGGCGG [G23C U37A] as the variant, how does the self-cleavage read?
A: Its self-cleavage is 0.04.

Q: For CCGCCUAACACUGCCAAUGCCGCUCCCAAGCCCGGAGAAAAGUGGAGGGGGCGG [G23C U37G], which self-cleavage is on record?
A: The self-cleavage was 0.05.

Q: For CCGCCUAACACUGCCAAUGCCGCUCCCAAGCCCGGACAAAAGUGGAGGGGGCGG [G23C U37C], which self-cleavage is on record?
A: Its self-cleavage is 0.07.

Q: For CCGCCUAACACGGCCAAUGCCGAUCCCAAGCCCGGAUAAAAGUGGAGGGGGCGG [G23A U12G], which self-cleavage is on record?
A: Its self-cleavage is 0.07.

Q: For CCGCCUAACACCGCCAAUGCCGAUCCCAAGCCCGGAUAAAAGUGGAGGGGGCGG [G23A U12C], which self-cleavage is on record?
A: The self-cleavage was 0.08.

Q: With CCGCCUAACACAGCCAAUGCCGAUCCCAAGCCCGGAUAAAAGUGGAGGGGGCGG [G23A U12A] as the variant, how does the self-cleavage read?
A: The self-cleavage was 0.1.

Q: For CCGCCUAACACUGCCAAUGCCGCUCCCAAGCCCUGAUAAAAGUGGAGGGGGCGG [G23C G34U], which self-cleavage is on record?
A: Its self-cleavage is 0.04.

Q: For CCGCCUAACACUGCCAAUGCCGCUCCCAAGCCCCGAUAAAAGUGGAGGGGGCGG [G23C G34C], which self-cleavage is on record?
A: The self-cleavage was 0.04.

Q: Which self-cleavage does the source give for CCGCCUAACACUGCCAAUGCCGCUCCCAAGCCCAGAUAAAAGUGGAGGGGGCGG [G23C G34A] here?
A: The self-cleavage was 0.06.

Q: Which self-cleavage does the source give for CCGCCUAACACUGCCAAUGCCGAUCCCAAGCCCGGAUAAAAGCGGAGGGGGCGG [G23A U43C] here?
A: Its self-cleavage is 0.09.

Q: With CCGCCUAACACUGCCAAUGCCGAUCCCAAGCCCGGAUAAAAGAGGAGGGGGCGG [G23A U43A] as the variant, how does the self-cleavage read?
A: The self-cleavage was 0.1.

Q: With CCGCCUAACACUGCCAAUGCCGAUCCCAAGCCCGGAUAAAAGGGGAGGGGGCGG [G23A U43G] as the variant, how does the self-cleavage read?
A: Its self-cleavage is 0.09.

Q: Which self-cleavage does the source give for CCGCCUAACACUGCCAAUGCCGAUCCCAAGCCCGGAAAAAAGUGGAGGGGGCGG [G23A U37A] here?
A: The self-cleavage was 0.77.

Q: Which self-cleavage does the source give for CCGCCUAACACUGCCAAUGCCGAUCCCAAGCCCGGACAAAAGUGGAGGGGGCGG [G23A U37C] here?
A: The self-cleavage was 0.72.

Q: For CCGCCUAACACUGCCAAUGCCGAUCCCAAGCCCGGAGAAAAGUGGAGGGGGCGG [G23A U37G], which self-cleavage is on record?
A: The self-cleavage was 0.78.

Q: For CCGCCUAACACUGCCAAUGCCGCUCCCAAGCCCGGAUAAAAGUGGAGGGGUCGG [G23C G51U], which self-cleavage is on record?
A: The self-cleavage was 0.03.

Q: With CCGCCUAACACUGCCAAUGCCGCUCCCAAGCCCGGAUAAAAGUGGAGGGGCCGG [G23C G51C] as the variant, how does the self-cleavage read?
A: The self-cleavage was 0.03.

Q: With CCGCCUAACACUGCCAAUGCCGCUCCCAAGCCCGGAUAAAAGUGGAGGGGACGG [G23C G51A] as the variant, how does the self-cleavage read?
A: The self-cleavage was 0.05.

Q: Which self-cleavage does the source give for CCGCCUAACACUGCCAAUGCCGCUCCCAAGCCCGGAUAAAAGUGAAGGGGGCGG [G23C G45A] here?
A: The self-cleavage was 0.04.

Q: For CCGCCUAACACUGCCAAUGCCGCUCCCAAGCCCGGAUAAAAGUGUAGGGGGCGG [G23C G45U], which self-cleavage is on record?
A: The self-cleavage was 0.03.

Q: For CCGCCUAACACUGCCAAUGCCGCUCCCAAGCCCGGAUAAAAGUGCAGGGGGCGG [G23C G45C], which self-cleavage is on record?
A: The self-cleavage was 0.03.

Q: For CCGCCUAACACUGCCAAUGCCGAUCCCAAGCCCGGAUAAAAGUGGAGGGGUCGG [G23A G51U], which self-cleavage is on record?
A: The self-cleavage was 0.08.

Q: With CCGCCUAACACUGCCAAUGCCGAUCCCAAGCCCGGAUAAAAGUGGAGGGGCCGG [G23A G51C] as the variant, how does the self-cleavage read?
A: Its self-cleavage is 0.07.

Q: For CCGCCUAACACUGCCAAUGCCGAUCCCAAGCCCGGAUAAAAGUGGAGGGGACGG [G23A G51A], which self-cleavage is on record?
A: Its self-cleavage is 0.09.

Q: With CCGCCUAACACUGCCAAUGCCGUUCCCAAACCCGGAUAAAAGUGGAGGGGGCGG [G23U G30A] as the variant, how does the self-cleavage read?
A: The self-cleavage was 0.02.

Q: With CCGCCUAACACUGCCAAUGCCGUUCCCAACCCCGGAUAAAAGUGGAGGGGGCGG [G23U G30C] as the variant, how does the self-cleavage read?
A: Its self-cleavage is 0.03.

Q: With CCGCCUAACACUGCCAAUGCCGUUCCCAAUCCCGGAUAAAAGUGGAGGGGGCGG [G23U G30U] as the variant, how does the self-cleavage read?
A: The self-cleavage was 0.02.

Q: Which self-cleavage does the source give for CCGCCUAACACUGCCAAAGCCGCUCCCAAGCCCGGAUAAAAGUGGAGGGGGCGG [G23C U18A] here?
A: Its self-cleavage is 0.06.

Q: With CCGCCUAACACUGCCAACGCCGCUCCCAAGCCCGGAUAAAAGUGGAGGGGGCGG [G23C U18C] as the variant, how does the self-cleavage read?
A: The self-cleavage was 0.14.

Q: Which self-cleavage does the source give for CCGCCUAACACUGCCAAGGCCGCUCCCAAGCCCGGAUAAAAGUGGAGGGGGCGG [G23C U18G] here?
A: Its self-cleavage is 0.06.

Q: With CCGCCUAACACUGCCAAUGCCGAUCCCAAGCCCGGAUAAAAGUGGAGGGUGCGG [G23A G50U] as the variant, how does the self-cleavage read?
A: The self-cleavage was 0.3.

Q: Which self-cleavage does the source give for CCGCCUAACACUGCCAAUGCCGAUCCCAAGCCCGGAUAAAAGUGGAGGGAGCGG [G23A G50A] here?
A: The self-cleavage was 0.23.

Q: Which self-cleavage does the source give for CCGCCUAACACUGCCAAUGCCGAUCCCAAGCCCGGAUAAAAGUGGAGGGCGCGG [G23A G50C] here?
A: The self-cleavage was 0.14.

Q: With CCGCCUAACACUGCCAAUGCCGCUCCCAAGCCCGGAUAAAAGUAGAGGGGGCGG [G23C G44A] as the variant, how does the self-cleavage read?
A: The self-cleavage was 0.04.

Q: Which self-cleavage does the source give for CCGCCUAACACUGCCAAUGCCGCUCCCAAGCCCGGAUAAAAGUCGAGGGGGCGG [G23C G44C] here?
A: Its self-cleavage is 0.04.

Q: With CCGCCUAACACUGCCAAUGCCGCUCCCAAGCCCGGAUAAAAGUUGAGGGGGCGG [G23C G44U] as the variant, how does the self-cleavage read?
A: Its self-cleavage is 0.04.

Q: Which self-cleavage does the source give for CCGCCUAACACUGCCAAUGCCGUUCCCAAGCCCCGAUAAAAGUGGAGGGGGCGG [G23U G34C] here?
A: The self-cleavage was 0.04.

Q: For CCGCCUAACACUGCCAAUGCCGUUCCCAAGCCCUGAUAAAAGUGGAGGGGGCGG [G23U G34U], which self-cleavage is on record?
A: The self-cleavage was 0.05.
